Assay results taken from ChEMBL document CHEMBL1135581, “Novel selective PDE4 inhibitors. 3. In vivo antiinflammatory activity of a new series of N-substituted cis-tetra- and cis-hexahydrophthalazinones” (J Med Chem, 2002).

Columns and labels:
Phosphodiesterase 4 = Phosphodiesterase 4 (Homo sapiens, UniProt P27815+Q08499+Q07343+Q08493); test: Inhibitory concentration against phosphodiesterase 4 (PDE4) in cytosol of human neutrophils; assay type: protein assay
Mus musculus [1] = test: Percent inhibition of arachidonic acid (AA) […], induced mouse ear edema after pretreatment at a concentration of 30 umol/kg (po); assay type: functional
How it was run: (§1)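 Female NMRI mice, 25–32 g, n = 8 per group. Compound in water (pH 6.5–7) given by gavage at 30 μmol/kg, 1 h before 3 mg arachidonic acid in 10 μL acetone applied to the right ear.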

[2] = Inhibition of N-formyl-methionyl-leucyl-phenylalanine (fMLP)-stimulated production of reactive oxygen species (ROS) in human PMNL by 35% of control; assay type: functional
How it was run: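 PMNL isolated from citrated human blood (dextran sedimentation, ficoll, hypotonic lysis), 1.25 × 10^7 cells/mL. Buffer: HEPES saline with Mg/Ca, glucose, BSA, 10 μM luminol, 4 μM microperoxidase. […] IC35 by nonlinear regression. Two independent determinations in triplicate.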

[3] = Inhibition of LPS-stimulated tumor necrosis factor-alpha release by human whole blood; assay type: functional
How it was run: (§2)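 Heparinized venous human whole blood (8 U/mL) from healthy volunteers, preincubated 15 min at 37 °C with compound (0.001–10 μM final, 0.1% DMSO). Then stimulated with LPS (1 μg/mL final) for 4 h at 37 °C. Plasma TNFα measured by nonisotopic immunoassay. IC30 from concentration–inhibition curves by nonlinear regression. Means of two independent determinations in triplicate.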

Mus musculus [4] = test: Percent inhibition of arachidonic acid induced mouse ear edema after 1 hr pretreatment with 30 uM/kg peroral dose; assay type: functional; how it was run: as §1
[5] = Inhibition of LPS-stimulated Tumor necrosis factor alpha release by human whole blood; assay type: functional; how it was run: as §2

Row | SMILES | Log IC50 (Phosphodiesterase 4) | inhibition in vivo at 30 µmol/kg (Mus musculus [1]) | further results
1 | CCN1N=C(c2ccc(OC)c(OC)c2)C2CCCCC2C1=O (centres undefined) | -7.4 |  | 
2 | C#CCN1N=C(c2ccc(OC)c(OC)c2)C2CCCCC2C1=O (centres undefined) | -7.4 |  | 
3 | COc1ccc(C2=NN(C3CCCCCC3)C(=O)C3CC=CCC23)c2c1OC1(CCCC1)C2 (centres undefined) |  | 49% | 
4 | COc1ccc(C2=NN(C3CCOCC3)C(=O)C3CC=CCC23)cc1OC (centres undefined) | -8.9 | 2% | 
5 | COc1ccc([C@]2(C#N)CC[C@@H](C(=O)O)CC2)cc1OC1CCCC1 [CILOMILAST] |  | 33% | pIC35 [2]: 7.04; pIC30 [3]: 4.89
6 | COc1ccc(C2=NN(Cc3ccncc3)C(=O)C3CCCCC23)cc1OC (centres undefined) | -7.8 | 29% | 
7 | COc1ccc(C2=NN(C(C)C)C(=O)C3CC=CCC23)cc1OC (centres undefined) | -8.9 | 15% | 
8 | COc1ccc(C2=NN(CCCOc3ccccc3)C(=O)C3CCCCC23)cc1OC (centres undefined) | -7.9 |  | 
9 | COc1ccc(C2=NN(CCn3ccnc3)C(=O)C3CCCCC23)cc1OC (centres undefined) | -6.3 |  | 
10 | COc1ccc(C2=NN(CCCCCCN)C(=O)C3CCCCC23)cc1OC (centres undefined) | -7.1 |  | 
11 | COc1ccc(C2=NN(CC(=O)c3ccccc3)C(=O)C3CCCCC23)cc1OC (centres undefined) | -8 |  | 
12 | COc1ccc(C2=NN(CCc3ccccc3)C(=O)C3CCCCC23)cc1OC (centres undefined) | -7.6 |  | 
13 | COc1ccccc1CN1N=C(c2ccc(OC)c(OC)c2)C2CCCCC2C1=O (centres undefined) | -7.7 |  | 
14 | COc1ccc(C2=NN(Cc3ccc(C(=O)O)cc3)C(=O)C3CCCCC23)cc1OC (centres undefined) | -7.3 | 27% | 
15 | COc1ccc(C2=NN(C(C)C)C(=O)C3CCCCC23)cc1OC (centres undefined) | -8.6 | 14% | 
16 | COc1ccc(C2=NN(C3Cc4ccccc4C3)C(=O)C3CC=CCC23)cc1OC (centres undefined) | -9.1 |  | 
17 | COc1ccc(C2=NN(CCO)C(=O)C3CCCCC23)cc1OC (centres undefined) | -6.8 |  | 
18 | COc1ccc(CN2N=C(c3ccc(OC)c(OC)c3)C3CCCCC3C2=O)cc1 (centres undefined) | -8.2 | 13% | 
19 | COc1ccc(C2=NN(C3CCCCCC3)C(=O)C3CC=CCC23)cc1OC (centres undefined) |  | 59% | pIC35 [2]: 6.82; pIC30 [3]: 7.05

Row | SMILES | Log IC50 (Phosphodiesterase 4) | inhibition in vivo at 30 µmol/kg (Mus musculus [1]) | further results
20 | COc1ccc(C2=NN(Cc3cccnc3)C(=O)C3CCCCC23)cc1OC (centres undefined) | -7.6 |  | 
21 | COc1ccc(C2=NN(C3CCCCC3)C(=O)C3CC=CCC23)cc1OC (centres undefined) | -9.2 | 13% | 
22 | COc1ccc(C2=NN(C3CCCCCCC3)C(=O)C3CC=CCC23)cc1OC (centres undefined) | -9.3 | 30% | 
23 | COc1ccc(C2=NN(Cc3ccccn3)C(=O)C3CCCCC23)cc1OC (centres undefined) | -7.6 |  | 
24 | COc1ccc(C2=NN(C)C(=O)C3CCCCC23)cc1OC (centres undefined) | -6.8 |  | 
25 | COc1ccc([C@@H]2CNC(=O)C2)cc1OC1CCCC1 [(-)-ROLIPRAM] |  |  | Inhibition (Mus musculus [4]): 55%
26 | COc1ccc(C2=NN(C3CCSCC3)C(=O)C3CC=CCC23)cc1OC (centres undefined) | -8.9 |  | 
27 | COc1ccc(C2=NN(C3CCCCCC3)C(=O)C3CCCCC23)cc1OC (centres undefined) | -8.6 | 18% | pIC30 [5]: 7.3
28 | COc1ccc(C2=NN(Cc3cccc(C(=O)O)c3)C(=O)C3CCCCC23)cc1OC (centres undefined) | -7.9 | 18% | 
29 | CCOC(=O)CN1N=C(c2ccc(OC)c(OC)c2)C2CCCCC2C1=O (centres undefined) | -7.2 |  | 
30 | COc1ccc(C2=NN(CCCCn3ccnc3)C(=O)C3CCCCC23)cc1OC (centres undefined) | -8 | 39% | 
31 | COc1cccc(CN2N=C(c3ccc(OC)c(OC)c3)C3CCCCC3C2=O)c1 (centres undefined) | -8.5 | 8% | 
32 | COc1ccc(C2=NN(Cc3ccccc3O)C(=O)C3CCCCC23)cc1OC (centres undefined) | -8.1 |  | 
33 | COc1ccc(C2=NN(C3CCCC3)C(=O)C3CCCCC23)cc1OC (centres undefined) | -8.4 |  | 
34 | COc1ccc(C2=NN(CCCO)C(=O)C3CCCCC23)cc1OC (centres undefined) | -7.5 |  | 
35 | C=CCN1N=C(c2ccc(OC)c(OC)c2)C2CCCCC2C1=O (centres undefined) | -7.6 |  | 
36 | COc1ccc(C2=NN(C3CCCC3)C(=O)C3CC=CCC23)cc1OC (centres undefined) | -9.3 | 19% | 
37 | COc1ccc(C2=NN(C3C4CC5CC(C4)CC3C5)C(=O)C3CC=CCC23)cc1OC (centres undefined) | -9.4 | 51% | pIC35 [2]: 6.3; pIC30 [3]: 7.22
38 | COc1ccc(C2=NN(CCCCN(C)C)C(=O)C3CCCCC23)cc1OC (centres undefined) | -7 |  | 

Row | SMILES | Log IC50 (Phosphodiesterase 4) | inhibition in vivo at 30 µmol/kg (Mus musculus [1]) | further results
39 | COc1ccc(C2=NN(CC#N)C(=O)C3CCCCC23)cc1OC (centres undefined) | -7.2 |  | 
40 | COc1ccc(C2=NN(Cc3ccc(O)cc3)C(=O)C3CCCCC23)cc1OC (centres undefined) | -8 |  | 
41 | COc1ccc(C2=NN(C3CCCCCC3)C(=O)C3CC=CCC23)c2c1OC(C)(C)C2 (centres undefined) |  | 54% | pIC30 [3]: 7.05
42 | COc1ccc(C2=NN(CCCCCC(=O)[O-])C(=O)C3CCCCC23)cc1OC.[Na+] (centres undefined) | -7.5 | 18% | 
43 | COc1ccc(C2=NN(C(C)(C)C)C(=O)C3CCCCC23)cc1OC (centres undefined) | -7.9 |  | 
44 | COc1ccc(C2=NN(CCN(C)C)C(=O)C3CCCCC23)cc1OC (centres undefined) | -6.5 |  | 
45 | COc1ccc(C2=NN(CCCCCCCC(=O)O)C(=O)C3CCCCC23)cc1OC (centres undefined) | -7.6 |  | Inhibition (Mus musculus [4]): 13%
46 | COC(=O)c1ccc(CN2N=C(c3ccc(OC)c(OC)c3)C3CCCCC3C2=O)cc1 (centres undefined) | -7.9 |  | 
47 | COc1ccc(C2=NN(CCCCCCN(C)C)C(=O)C3CCCCC23)cc1OC (centres undefined) | -7 |  | 
48 | COc1ccc(C2=NN(C/C=C/c3ccccc3)C(=O)C3CCCCC23)cc1OC (centres undefined) | -7.8 |  | 
49 | COc1ccc(C2=NN(C3CCCCCC3)C(=O)C3CCCCC23)c2c1OC1(CCCC1)C2 (centres undefined) | -9.2 | 29% | 
50 | COc1cc(CN2N=C(c3ccc(OC)c(OC)c3)C3CCCCC3C2=O)cc(OC)c1 (centres undefined) | -7.6 |  | 
51 | CCCN1N=C(c2ccc(OC)c(OC)c2)C2CCCCC2C1=O (centres undefined) | -7.8 |  | 
52 | COc1ccc(C2=NN(Cc3cccc(O)c3)C(=O)C3CCCCC23)cc1OC (centres undefined) | -8 |  | 
53 | COc1ccc(C2=NN(c3ccccc3)C(=O)C3CCCCC23)cc1OC (centres undefined) | -7.6 |  | 
54 | COc1ccc(C2=NN(CC(=O)O)C(=O)C3CCCCC23)cc1OC (centres undefined) | -5.7 |  | 
55 | COc1ccc([C@H](Cc2ccncc2)c2ccccc2)cc1OC1CCCC1 [CDP840] |  | 48% | pIC35 [2]: 7.2; pIC30 [3]: 4.82
56 | COc1ccc(C2=NN(CC3CC3)C(=O)C3CC=CCC23)cc1OC (centres undefined) | -8.1 | 15% | 
